Source: ChEMBL document CHEMBL1152538, “Synthesis and biological evaluation of asymmetric gramicidin S analogues containing modified D-phenylalanine residues” (Bioorg Med Chem, 2009)
Values after ≈ are worked out from the molar mass of the structure shown. *1 amine or outer side, *2 acyl side, *3 side chain or, on linkers, in order; H or OH if unused. Where a SMILES comes first, the peptide text is derived from it. [ ]: non-standard residue; d: D form. The star is where a group is joined. X4 = O=C([C@H](Cc1ccc(N(Cc2ccccc2)Cc2ccccc2)cc1)N[*:1])[*:2]; Phe(4-NO2) = N[C@@H](Cc1ccc([N+](=O)[O-])cc1)C(=O)O; X3 = O=C([C@H](Cc1ccc(NCc2ccccc2)cc1)N[*:1])[*:2]; Diphenylacetyl = O=C(C(c1ccccc1)c1ccccc1)*; X5 = O=C(C(c1ccccc1)(c1ccccc1)c1ccccc1)*; Phe(4-NH2) = Nc1ccc(C[C@H](N)C(=O)O)cc1; X1 = O=C(C1C2CC3CC(C2)CC1C3)*; Isobutyryl = CC(C)C(=O)*; Orn = NCCC[C@H](N)C(=O)O; Propionyl = CCC(=O)*

How the values were obtained:
[1] = test system: coagulase-negative Staphylococcus; experiment: Antibacterial activity against coagulase-negative Staphylococcus CNS 7368 after 24 to 96 hrs by well microplate assay
[2] = test system: coagulase-negative Staphylococcus; experiment: Antibacterial activity against coagulase-negative Staphylococcus CNS 5277 after 24 to 96 hrs by well microplate assay
Streptococcus mitis [3] = experiment: Antibacterial activity against Streptococcus mitis ATCC 33399 after 24 to 96 hrs by well microplate assay; format: functional
How it was run: (§1)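 Strains were kept at -70 °C, grown at 30 °C on sheep-blood Columbia agar, and suspended in saline to OD595 0.1, then diluted 10×. Inoculum was added at 2 µL per 100 µL Nutrient Broth with yeast extract (2 g/400 mL). Peptide stocks were 4 g/L in ethanol, diluted to 1000 mg/L in water, then twofold in broth (64–1 mg/L). Plates were held at 30 °C for 24–96 h. MIC was the lowest concentration inhibiting growth.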

Escherichia coli = experiment: Antibacterial activity against Escherichia coli ATCC 25922 after 24 to 96 hrs by well microplate assay; format: functional
How it was run: as §1

Streptococcus mitis [4] = experiment: Antibacterial activity against Streptococcus mitis BMS after 24 to 96 hrs by well microplate assay; format: functional
How it was run: as §1

Staphylococcus aureus [5] = experiment: Antibacterial activity against Staphylococcus aureus 7388 after 24 to 96 hrs by well microplate assay; format: functional
How it was run: as §1

Enterococcus faecalis = experiment: Antibacterial activity against Enterococcus faecalis 1131 after 24 to 96 hrs by well microplate assay; format: functional
How it was run: as §1

Staphylococcus aureus [6] = experiment: Antibacterial activity against Staphylococcus aureus 7323 after 24 to 96 hrs by well microplate assay; format: functional
How it was run: as §1

Pseudomonas aeruginosa [7] = experiment: Antibacterial activity against Pseudomonas aeruginosa AK1 after 24 to 96 hrs by well microplate assay; format: functional
How it was run: as §1

Pseudomonas aeruginosa [8] = experiment: Antibacterial activity against Pseudomonas aeruginosa ATCC 19582 after 24 to 96 hrs by well microplate assay; format: functional
How it was run: as §1

[9] = test system: coagulase-negative Staphylococcus; experiment: Antibacterial activity against coagulase-negative Staphylococcus CNS 5115 after 24 to 96 hrs by well microplate assay
[10] = Cytotoxicity against human erythrocytes assessed as hemolysis at 1.5 mM after 4 hrs by twofold dilution assay; format: cell-based; details: erythrocyte, 1500 µM

| SMILES | MIC [1] [µg/mL] | MIC [2] [µg/mL] | MIC (Streptococcus mitis [3]) [µg/mL] | MIC (Escherichia coli) [µg/mL] | MIC (Streptococcus mitis [4]) [µg/mL] | MIC (Staphylococcus aureus [5]) [µg/mL] | MIC (Enterococcus faecalis) [µg/mL] | MIC (Staphylococcus aureus [6]) [µg/mL] | MIC (Pseudomonas aeruginosa [7]) [µg/mL] | MIC (Pseudomonas aeruginosa [8]) [µg/mL] | MIC [9] [µg/mL] | Activity [10] |
| --- | --- | --- | --- | --- | --- | --- | --- | --- | --- | --- | --- | --- |
| CC(C)C[C@@H]1NC(=O)[C@H](CCCN)NC(=O)[C@H](C(C)C)NC(=O)[C@@H]2CCCN2C(=O)[C@H](Cc2ccccc2)NC(=O)[C@H](CC(C)C)NC(=O)[C@H](CCCN)NC(=O)[C@H](C(C)C)NC(=O)[C@@H]2CCCN2C(=O)[C@H](Cc2ccc(NC(=O)C(C)C)cc2)NC1=O (cyclo(FPV[Orn]L[Phe(4-NH2)](Isobutyryl)PV[Orn]L)) | 16 (≈ 13 µM) | 16 (≈ 13 µM) | 32 (≈ 26.1 µM) | 32 (≈ 26.1 µM) | 8 (≈ 6.52 µM) | 16 (≈ 13 µM) | 16 (≈ 13 µM) | 32 (≈ 26.1 µM) | > 64 | > 64 | 16 (≈ 13 µM) | – |
| CC(C)C[C@@H]1NC(=O)[C@H](CCCN)NC(=O)[C@H](C(C)C)NC(=O)[C@@H]2CCCN2C(=O)[C@H](Cc2ccccc2)NC(=O)[C@H](CC(C)C)NC(=O)[C@H](CCCN)NC(=O)[C@H](C(C)C)NC(=O)[C@@H]2CCCN2C(=O)[C@H](Cc2ccc(NCc3ccccc3)cc2)NC1=O (cyclo(FPV[Orn]L[X3]PV[Orn]L)) | 64 (≈ 51.3 µM) | 64 (≈ 51.3 µM) | 64 (≈ 51.3 µM) | > 64 | 64 (≈ 51.3 µM) | 64 (≈ 51.3 µM) | > 64 | > 64 | > 64 | > 64 | > 64 | – |
| CC(C)C[C@@H]1NC(=O)[C@H](CCCN)NC(=O)[C@H](C(C)C)NC(=O)[C@@H]2CCCN2C(=O)[C@H](Cc2ccccc2)NC(=O)[C@H](CC(C)C)NC(=O)[C@H](CCCN)NC(=O)[C@H](C(C)C)NC(=O)[C@@H]2CCCN2C(=O)[C@H](Cc2ccc(N)cc2)NC1=O (cyclo(FPV[Orn]L[Phe(4-NH2)]PV[Orn]L)) | 16 (≈ 13.8 µM) | 16 (≈ 13.8 µM) | 32 (≈ 27.7 µM) | 64 (≈ 55.3 µM) | 8 (≈ 6.92 µM) | 16 (≈ 13.8 µM) | 64 (≈ 55.3 µM) | 32 (≈ 27.7 µM) | > 64 | > 64 | 32 (≈ 27.7 µM) | – |
| CC(C)C[C@@H]1NC(=O)[C@H](CCCN)NC(=O)[C@H](C(C)C)NC(=O)[C@@H]2CCCN2C(=O)[C@H](Cc2ccccc2)NC(=O)[C@H](CC(C)C)NC(=O)[C@H](CCCN)NC(=O)[C@H](C(C)C)NC(=O)[C@@H]2CCCN2C(=O)[C@H](Cc2ccc(NC(=O)C(c3ccccc3)c3ccccc3)cc2)NC1=O (cyclo(FPV[Orn]L[Phe(4-NH2)](Diphenylacetyl)PV[Orn]L)) | 8 (≈ 5.92 µM) | 64 (≈ 47.4 µM) | > 64 | > 64 | 16 (≈ 11.8 µM) | 32 (≈ 23.7 µM) | 16 (≈ 11.8 µM) | 16 (≈ 11.8 µM) | > 64 | > 64 | > 64 | – |
| CC(C)C[C@@H]1NC(=O)[C@H](CCCN)NC(=O)[C@H](C(C)C)NC(=O)[C@@H]2CCCN2C(=O)[C@H](Cc2ccccc2)NC(=O)[C@H](CC(C)C)NC(=O)[C@H](CCCN)NC(=O)[C@H](C(C)C)NC(=O)[C@@H]2CCCN2C(=O)[C@H](Cc2ccc(NC(=O)C3C4CC5CC(C4)CC3C5)cc2)NC1=O (some centres not stated) (cyclo(FPV[Orn]L[Phe(4-NH2)](X1)PV[Orn]L)) | 8 (≈ 6.07 µM) | 16 (≈ 12.1 µM) | 16 (≈ 12.1 µM) | > 64 | 8 (≈ 6.07 µM) | 8 (≈ 6.07 µM) | 64 (≈ 48.5 µM) | 8 (≈ 6.07 µM) | > 64 | > 64 | 8 (≈ 6.07 µM) | Non-toxic |
| CC(C)C[C@@H]1NC(=O)[C@H](CCCN)NC(=O)[C@H](C(C)C)NC(=O)[C@@H]2CCCN2C(=O)[C@H](Cc2ccccc2)NC(=O)[C@H](CC(C)C)NC(=O)[C@H](CCCN)NC(=O)[C@H](C(C)C)NC(=O)[C@@H]2CCCN2C(=O)[C@H](Cc2ccc([N+](=O)[O-])cc2)NC1=O (cyclo(FPV[Orn]L[Phe(4-NO2)]PV[Orn]L)) | 16 (≈ 13.5 µM) | 16 (≈ 13.5 µM) | 32 (≈ 27 µM) | 64 (≈ 53.9 µM) | 32 (≈ 27 µM) | 16 (≈ 13.5 µM) | 32 (≈ 27 µM) | 16 (≈ 13.5 µM) | > 64 | > 64 | 16 (≈ 13.5 µM) | – |
| CC(C)C[C@@H]1NC(=O)[C@H](CCCN)NC(=O)[C@H](C(C)C)NC(=O)[C@@H]2CCCN2C(=O)[C@H](Cc2ccccc2)NC(=O)[C@H](CC(C)C)NC(=O)[C@H](CCCN)NC(=O)[C@H](C(C)C)NC(=O)[C@@H]2CCCN2C(=O)[C@H](Cc2ccc(N(Cc3ccccc3)Cc3ccccc3)cc2)NC1=O (cyclo(FPV[Orn]L[X4]PV[Orn]L)) | 64 (≈ 47.9 µM) | 64 (≈ 47.9 µM) | 64 (≈ 47.9 µM) | > 64 | 64 (≈ 47.9 µM) | > 64 | > 64 | > 64 | > 64 | > 64 | > 64 | – |
| CC(C)C[C@@H]1NC(=O)[C@H](CCCN)NC(=O)[C@H](C(C)C)NC(=O)[C@@H]2CCCN2C(=O)[C@H](Cc2ccccc2)NC(=O)[C@H](CC(C)C)NC(=O)[C@H](CCCN)NC(=O)[C@H](C(C)C)NC(=O)[C@@H]2CCCN2C(=O)[C@H](Cc2ccc(NC(=O)C(c3ccccc3)(c3ccccc3)c3ccccc3)cc2)NC1=O (cyclo(FPV[Orn]L[Phe(4-NH2)](X5)PV[Orn]L)) | > 64 | > 64 | > 64 | > 64 | 64 (≈ 44.9 µM) | > 64 | > 64 | > 64 | > 64 | > 64 | > 64 | – |
| CC(=O)Nc1ccc(C[C@@H]2NC(=O)[C@H](CC(C)C)NC(=O)[C@H](CCCN)NC(=O)[C@H](C(C)C)NC(=O)[C@@H]3CCCN3C(=O)[C@H](Cc3ccccc3)NC(=O)[C@H](CC(C)C)NC(=O)[C@H](CCCN)NC(=O)[C@H](C(C)C)NC(=O)[C@@H]3CCCN3C2=O)cc1 (cyclo(FPV[Orn]L[Phe(4-NH2)](Ac)PV[Orn]L)) | 32 (≈ 26.7 µM) | 16 (≈ 13.3 µM) | 16 (≈ 13.3 µM) | 64 (≈ 53.4 µM) | 8 (≈ 6.67 µM) | 16 (≈ 13.3 µM) | 64 (≈ 53.4 µM) | 64 (≈ 53.4 µM) | > 64 | > 64 | 32 (≈ 26.7 µM) | Non-toxic |
| CCC(=O)Nc1ccc(C[C@@H]2NC(=O)[C@H](CC(C)C)NC(=O)[C@H](CCCN)NC(=O)[C@H](C(C)C)NC(=O)[C@@H]3CCCN3C(=O)[C@H](Cc3ccccc3)NC(=O)[C@H](CC(C)C)NC(=O)[C@H](CCCN)NC(=O)[C@H](C(C)C)NC(=O)[C@@H]3CCCN3C2=O)cc1 (cyclo(FPV[Orn]L[Phe(4-NH2)](Propionyl)PV[Orn]L)) | 8 (≈ 6.6 µM) | 8 (≈ 6.6 µM) | 16 (≈ 13.2 µM) | 64 (≈ 52.8 µM) | 8 (≈ 6.6 µM) | 16 (≈ 13.2 µM) | 32 (≈ 26.4 µM) | 32 (≈ 26.4 µM) | > 64 | > 64 | 16 (≈ 13.2 µM) | – |
